Source: PubChem BioAssay
SKKanGAS inh – blocks kanamycin growth of S. pyogenes SKKanGAS strain | BacTiter-Glo, 6 h | inhibition, % at 7.5 µM | 300,000 tested, 1.3% active;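 active = mean replicate score, as percent of positive control median, at least 50; inconclusive = mean below 50 but one replicate at or above 50; inactive = mean and every replicate below 50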;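 note: strain carries kanamycin resistance gene driven by streptokinase promoter and grows in 40 µg/ml kanamycin; loss of luminescence reflects streptokinase promoter inhibition or plain growth inhibition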
CSC inhib – blocks cancer stem cells; inhibition, % at 7.5 µM; cancer stem cell-like cells viability, luminescence; 300,000 tested, 1.1% active; in the data active = inhibition above about 75%; inconclusive = no clear call, values can overlap the other calls; tested in HMLE shEcad cells
T cruzi repl – blocks replication of Trypanosoma cruzi; T. cruzi beta-gal in NIH3T3, luminescence, 90 h; 300,000 tested, 1.4% active; AID 1885; inhibition, % (concentration not given with the values);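 active = mean inhibition across valid replicates above about 55%, limit read from the data; inconclusive = mean below that limit but half or more replicates reach it; inactive = mean below it, under half of replicates reach it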;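 note: signal also drops with host cell toxicity which is not excluded here; higher percent means less beta-gal luminescence so fewer parasites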
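compound dosing = single 50 nL compound addition per well in DMSO | material = NIH/3T3 host cells with β-galactosidase reporter T. cruzi | input = 5,000 host fibroblasts per well | timing = ≥90 h infection period, 3 h prior cell attachment | read-out basis = percent inhibition of parasite-derived β-gal signal | detection = GalScreen β-gal luminescence, detergent lysis, 60 min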
Mdm2 MdmX PPI – human Mdm2/MdmX binding inhibition; SaOS-2 split-luciferase Mdm2/MdmX complementation, luminescence; inhibition, % at 8 µM; 330,000 tested, 3% active; AID 485346;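 active = inhibition of at least 50% at 8 µM in the primary screen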
Target sequence (O15151 whole entry, looked up): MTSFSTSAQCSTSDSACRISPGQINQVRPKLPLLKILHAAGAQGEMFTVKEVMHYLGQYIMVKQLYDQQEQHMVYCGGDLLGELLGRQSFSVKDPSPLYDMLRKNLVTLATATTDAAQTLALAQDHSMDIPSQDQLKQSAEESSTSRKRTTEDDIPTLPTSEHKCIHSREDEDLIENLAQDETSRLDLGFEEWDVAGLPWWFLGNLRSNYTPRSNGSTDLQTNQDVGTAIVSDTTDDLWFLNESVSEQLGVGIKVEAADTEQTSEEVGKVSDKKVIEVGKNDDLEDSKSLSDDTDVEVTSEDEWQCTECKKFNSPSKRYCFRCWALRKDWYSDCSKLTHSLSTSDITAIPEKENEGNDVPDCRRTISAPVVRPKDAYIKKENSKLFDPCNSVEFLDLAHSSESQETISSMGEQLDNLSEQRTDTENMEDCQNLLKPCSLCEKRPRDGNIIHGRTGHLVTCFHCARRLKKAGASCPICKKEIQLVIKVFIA
Target sequence (Q00987 whole entry, looked up): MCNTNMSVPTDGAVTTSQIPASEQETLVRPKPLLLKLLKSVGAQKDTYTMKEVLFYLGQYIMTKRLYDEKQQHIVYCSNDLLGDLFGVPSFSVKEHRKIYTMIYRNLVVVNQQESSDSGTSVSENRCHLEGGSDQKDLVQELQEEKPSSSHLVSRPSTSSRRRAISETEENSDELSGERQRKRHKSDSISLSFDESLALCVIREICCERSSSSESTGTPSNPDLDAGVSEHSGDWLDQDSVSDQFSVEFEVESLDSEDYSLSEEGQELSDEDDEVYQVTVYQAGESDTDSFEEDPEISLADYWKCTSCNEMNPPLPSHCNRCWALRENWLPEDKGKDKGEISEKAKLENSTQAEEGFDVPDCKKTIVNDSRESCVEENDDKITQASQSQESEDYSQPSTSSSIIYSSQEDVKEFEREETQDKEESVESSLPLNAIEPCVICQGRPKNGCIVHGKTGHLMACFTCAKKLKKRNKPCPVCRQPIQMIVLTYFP
Lmaj promast – inhibitors of Leishmania major promastigote growth | Leishmania major promastigotes, resazurin fluorescence viability | inhibition, % at 10 µM | 200,000 tested, 9% active | AID 1063; in the data active = inhibition above about 50%;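 note: promastigotes grown with compound for 44 hours at 28 °C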
Beta apoptosis – blocks beta cell apoptosis; 300,000 tested, 0.8% active; protection from apoptosis, % (test concentration not listed); INS-1E cytokine-induced death, ATP luminescence, 48 h; percent of positive-control rescue, neutral wells zero;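 active = Every replicate reaches about 75%, or at least half do and their mean reaches it too, limit read from the data; inconclusive = At least half of replicates reach the limit but their mean does not; inactive = Under half of replicates reach the limit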;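 note: higher means more ATP so stronger rescue from cytokine killing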
Mdm2 MdmX conf – human Mdm2/MdmX binding inhibition, confirmed; shares compounds with Mdm2 MdmX PPI; luminescent assay; inhibition, % at 8 µM; 10,000 tested, 55% active; AID 489028; in the data active = inhibition above about 40%
FLuc counter – counter-screen for Mdm2/MdmX inhibitors: full-length luciferase; shares compounds with Mdm2 MdmX PPI; SaOS-2 full-length luciferase counterscreen, luminescence; inhibition, % at 8 µM; 6,200 tested, 77% active;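 active = mean inhibition at 8 µM reaching about 37%, which flags the compound as non-specific, limit read from the data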;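 note: p53-null SaOS-2 cells with luciferase driven by a doxycycline-inducible promoter; compound on cells about two nights before reading with doxycycline added after day one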
Hits are given with their value; i = inactive; ? = inconclusive; nt = no result shown. Compounds with a hit are over-represented: about 9.4% of the library has one in this group of screens.

SMILES	SKKanGAS inh	CSC inhib	T cruzi repl	Mdm2 MdmX PPI	Lmaj promast	Beta apoptosis	Mdm2 MdmX conf	FLuc counter
Cc1[nH]nc(-c2ccc(OCc3cnn(-c4ccccc4)c3)c(C)c2O)c1Oc1ccccc1	i	i	i	56	i	i	51	53
CCc1ccc(-c2cc(C)no2)cc1S(=O)(=O)N1CCN(c2ccccc2)CC1	i	i	i	60	nt	i	43	47
C#CCOCCOCCOCCNc1nc(N2CCN(C(=O)CCCCCCCCCCNC(=O)[C@H](CCCCN)n3cc(C[C@@H](C)CC)nn3)CC2)nc(N2CCN(C(=O)CCCCCCCCCCNC(=O)[C@@H]([C@H](C)O)n3cc(C)nn3)CC2)n1	nt	i	nt	97.1	nt	98.8	97.1	i
COC(=O)C1C(=O)C2=C(CC1C)NC(C)=C(C(=O)OC(C)C)C2c1ccc(OC)c(O)c1 (stereo not given)	i	i	i	i	i	i	nt	nt
O=C(NCCS(=O)(=O)N1CCN(Cc2ccccc2)CC1)c1ccc(F)cc1	i	nt	i	i	nt	i	nt	nt
CCOC(=O)/C(C#N)=C\c1cn(C)c2ccccc12	i	nt	i	i	i	i	nt	nt
CC(C)(C)C(C(Oc1ccc(Cl)cc1)n1cncn1)n1nnnc1C(c1cccc(Cl)c1)N1CCCCC1 (stereo not given)	i	i	55	57	65	nt	i	nt
CC1CC(O)(CC(O)(c2ccccc2)c2ccccc2)C(C)CN1C (stereo not given)	i	i	i	i	nt	i	nt	nt
O=C(Nc1ccc(N2CCOCC2)c(Cl)c1)c1c(F)c(F)c(F)c(F)c1F	i	i	i	57	i	i	46	45
O=C(CN(c1cccc(C(F)(F)F)c1)S(=O)(=O)c1ccc(Cl)c([N+](=O)[O-])c1)NCc1ccccc1	i	85	i	82	63	i	40	59
Cc1cccc(N2CCN(C(=O)c3c(-c4ccccc4Cl)noc3C)CC2)c1C	i	i	i	59	nt	i	76	71
CCc1ccc(C(=O)C(C)OC(=O)Cc2n[nH]c(=O)c3ccccc23)cc1 (stereo not given)	i	nt	i	58.6	nt	i	74.2	57.7
O=C1c2ccccc2-c2n[nH]c3cccc1c23	nt	nt	nt	53	nt	nt	i	nt
CCOC(=O)N1CCN(CC(O)COc2ccc(-c3ccccc3)cc2)CC1 (stereo not given)	i	i	i	i	nt	i	nt	nt
Cn1cc(/C=N/NC(=O)c2cccc([N+](=O)[O-])c2)c2ccccc21	i	i	i	61	i	i	i	nt
COc1ccnc(-n2cccc2/C=N/O)c1C#N	i	i	i	i	i	i	nt	nt
Cn1nnnc1SCCNC(=O)C1CCC(=O)N(Cc2ccc(Cl)cc2)C1 (stereo not given)	i	i	i	i	nt	i	nt	nt
CCN(CC)CCn1c(SCC(=O)Nc2cccc(OC)c2)nc2c(sc3ccccc32)c1=O	i	i	i	51	i	i	i	nt
CCOC(=O)C1=C(C)N=C2SC(C(=O)OC)=CC(=O)N2C1c1ccc(OC)cc1 (stereo not given)	i	i	i	i	i	i	nt	nt
COc1ccc(OC)c(-c2nnc3n2N=C(c2ccc(OC)c(OCC4CC4)c2)CS3)c1	nt	nt	nt	80	nt	i	68	68
NC(=O)CCC(=O)N1CCCC(C(=O)c2ccc3c4c(cccc24)CC3)C1 (stereo not given)	i	i	i	i	i	i	nt	nt
Cc1ccc(C2CC(c3cccs3)=NN2C(=O)CSc2nc(=O)n3cc(C)ccc3n2)cc1 (stereo not given)	i	i	i	i	nt	i	nt	nt
Cc1nc2ccccn2c1-c1csc(Nc2ccc(C(=O)O)cc2)n1	i	i	i	53	nt	i	54	63
CC[C@H](C)Cc1cn([C@@H](CCCN=C(NC(=O)OC(C)(C)C)NC(=O)OC(C)(C)C)C(=O)NCCCCCCCCCCC(=O)N2CCN(C(=O)OC(C)(C)C)CC2)nn1	i	i	59	66	nt	i	i	nt
CCOc1cccc(/C=N/NC(=O)c2cc(-c3cccn3C)n[nH]2)c1O	i	i	i	63	98	nt	62	52
SMILES	SKKanGAS inh	CSC inhib	T cruzi repl	Mdm2 MdmX PPI	Lmaj promast	Beta apoptosis	Mdm2 MdmX conf	FLuc counter
Cc1ccc(-c2ccc(/C=N/n3cnnc3)o2)cc1	i	i	i	i	nt	i	nt	nt
Cc1cc(C)c(C)c(S(=O)(=O)N2CCN(c3ccccn3)CC2)c1C	i	i	i	i	nt	i	nt	nt
CCn1cc(C(=O)NCc2ccco2)c(=O)c2cc(S(=O)(=O)N3CCC(C)CC3)ccc21	i	i	i	i	i	i	nt	nt
CSc1ccc(CCNC(=O)c2cc(-c3ccccc3)c(N3CCOCC3)s2)cc1	i	i	i	i	nt	i	nt	nt
CCN1C(=O)/C(=c2\sc3nc(=O)c(Cc4ccccc4)nn3c2=O)c2ccccc21	i	i	i	i	nt	i	nt	nt
COc1ccc(-c2cc(C(=O)N3CCN(c4ccccc4O)CC3)c3ccccc3n2)cc1OC	i	i	i	65.1	nt	i	i	nt
CC(C)Cn1c(CNC(=O)c2ccccc2)nc2ccccc21	i	i	i	i	i	i	nt	nt
COc1ccccc1C(=O)NC(=Nc1nc2ccccc2o1)NC(=O)c1ccccc1OC	i	i	70.5	87.5	100.3	i	55.1	88.2
CCNc1nc(NCC)nc(SCCOc2ccc(C)cc2)n1	i	nt	i	i	i	i	nt	nt
O=C(NCCN1CCN(c2ccccc2Cl)CC1)Nc1ccccc1	i	nt	i	i	nt	nt	nt	nt
COc1cc(CNC2CCCC2)cc(OC)c1OC	i	i	i	i	i	i	nt	nt
O=C(/C=C/c1ccc2c(c1)OCCO2)c1ccccc1	i	i	i	i	nt	i	nt	nt
COc1cc(-c2cccc([C@H]3[C@@H]4C=CC[C@@H](C)[C@@H]4C(=O)N3Cc3ccccc3)c2)cc(OC)c1OC	nt	nt	nt	83	nt	nt	i	nt
Cc1cc(C)c2ccc(N)nc2c1O	99	i	i	83	99	i	75	41
COC1=CC(=O)c2ccccc2C1=O	nt	nt	nt	51	nt	nt	i	nt
CCOc1cc(/C=C/C(=O)c2ccc3c(c2)OCCO3)ccc1OCC(=O)N(C)C	i	nt	i	55.3	nt	i	i	51.5
COc1cc(OC)c(NC2=CC(=O)C(=O)c3ccccc32)cc1Cl	i	102	i	70	nt	120	66	46
COc1ccc(N=C2SC(CC(=O)Nc3ccc(F)cc3)C(=O)N2Cc2ccco2)cc1 (stereo not given)	i	i	i	i	i	i	nt	nt
CCn1cc([N+](=O)[O-])c(C(=O)N2N=C(c3ccc4ccccc4c3)CC2c2ccccc2O)n1 (stereo not given)	i	i	i	61	i	i	59	86
CC(C)N(C(=O)[C@H]1C[C@H](CC(=O)NCc2ccco2)C(=O)N2CCc3c([nH]c4ccc(Cl)cc34)[C@]12C)C(C)C	nt	nt	nt	52.1	nt	nt	i	nt
Cc1cc(C)c2c(c1)/C(=C/C(=O)c1ccc(Br)s1)C(=O)N2	i	?	i	96	100	i	41	87
CC/C(=N/Nc1cccc(Cl)c1)c1cnnc(SC)n1	i	i	i	54.1	i	i	i	71.0
Cc1cccc(Cc2c(C)nc3c(C(=O)NCc4ccco4)cnn3c2C)c1	i	i	i	i	i	i	nt	nt
O=C(CCl)Nc1cccc(S(=O)(=O)NC2=NCCC2)c1	i	i	i	54	nt	i	44	68
